From article PMC6104147 (Journal of Pharmaceutical Analysis, 2018)

What was measured:
Stock solution stability = format: physicochemical; details: stock solution in methanol; for Long-term stability of stock solution, time with no significant change: 5 °C
Summary of the method: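 Methanol stock solutions of the analyte (500 µg/mL) and its deuterated internal standard (100 µg/mL) were tested for short-term and long-term stability. Working solutions were made by dilution in methanol. Stock and working solutions were stored at 2–8 °C.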

PDE-5 = details: cited from earlier work
[1] = format: in vivo, human
Summary of the method: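 Single oral 20 mg tablet dose, test vs reference formulation, given fasting to 24 healthy Indian subjects. The test compound was measured in plasma by LC-MS/MS with a deuterated internal standard. 200 µL plasma was extracted on Strata-X-C SPE and run on a Synergi Hydro-RP C18 column. Mobile phase was methanol:10 mM ammonium formate pH 4.0 (90:10) at 0.9 mL/min, with positive ESI MRM. Calibration range was 0.50–500 ng/mL, and non-compartmental PK was calculated.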

[2] = Stability of tadalafil in human plasma under storage and process conditions; format: in vitro ADME
Whole blood stability = format: in vitro ADME, human; details: 25 °C
[3] = cited from earlier work
[4] = 20 mg oral, fasting, 24 subjects

| Structure (SMILES) | Long-term stability of stock solution, time with no significant change (Stock solution stability) | Short-term stability of stock solution, time remained stable (Stock solution stability; room temperature) | Selectivity for PDE-5 over other PDE isozymes (PDE-5) [times] | Intra subject variation of AUC 0-inf [1, 4] [% CV] | Intra subject variation of AUC 0–168 h [1, 4] [% CV] | Intra subject variation of Cmax [1, 4] [% CV] | Cmax ([1]; male, human, plasma, po, 20 mg) [ng/mL] | Tmax ([1]; male, human, plasma, po, 20 mg) [h] | half-life ([1]; male, human, plasma, po, 20 mg) [h] | Ratios of mean log-transformed Cmax, AUC0–168 h and AUC0-inf and their 90% confidence intervals ([1]; test vs reference, overall range, acceptance criterion 80%–125%) | Time found stable in plasma at room temperature ([2]; controlled blank plasma) | Time stable in extracted plasma samples, room temperature ([2]; extracted plasma samples) [h] | Whole blood stability, time with no evidence of degradation (Whole blood stability) | Selectivity for PDE-5 over PDE-1–4 and PDE-7–10 (PDE-5) [times] | Bioavailability [3] | Fraction of the metabolized drug excreted in the urine [3] |
| --- | --- | --- | --- | --- | --- | --- | --- | --- | --- | --- | --- | --- | --- | --- | --- | --- |
| [2H]C([2H])([2H])N1CC(=O)N2[C@H](c3ccc4c(c3)OCO4)c3[nH]c4ccccc4c3C[C@@H]2C1=O [TAD-d3, tadalafil-d3] | up to 10 days | up to 7 h | – | – | – | – | – | – | – | – | – | – | – | – | – | – |
| CCCc1nn(C)c2c(=O)[nH]c(-c3cc(S(=O)(=O)N4CCN(C)CC4)ccc3OCC)nc12 [sildenafil] | – | – | 41 | – | – | – | – | – | – | – | – | – | – | – | – | – |
| CN1CC(=O)N2[C@H](c3ccc4c(c3)OCO4)c3[nH]c4ccccc4c3C[C@@H]2C1=O [tadalafil] | up to 10 days | – | – | 11.56 | 10.09 | 9.53 | 396 | ~2.37 | 18.6 ± 2.47 | 99.2% to 110.9 | up to 12 h | 12 | up to 2 h | 1000 | approximately 80% | one third |
